Among the data in ChEMBL document CHEMBL1155366, “Synthesis of novel ageladine A analogs showing more potent matrix metalloproteinase (MMP)-12 inhibitory activity than the natural product” (Bioorg Med Chem Lett, 2009) are IC50 values, retold here.

The structures appear in SMILES notation. pIC50: −log10 of the molar value.

Sequence of Macrophage metalloelastase (P39900 whole entry, the tested form may be a part): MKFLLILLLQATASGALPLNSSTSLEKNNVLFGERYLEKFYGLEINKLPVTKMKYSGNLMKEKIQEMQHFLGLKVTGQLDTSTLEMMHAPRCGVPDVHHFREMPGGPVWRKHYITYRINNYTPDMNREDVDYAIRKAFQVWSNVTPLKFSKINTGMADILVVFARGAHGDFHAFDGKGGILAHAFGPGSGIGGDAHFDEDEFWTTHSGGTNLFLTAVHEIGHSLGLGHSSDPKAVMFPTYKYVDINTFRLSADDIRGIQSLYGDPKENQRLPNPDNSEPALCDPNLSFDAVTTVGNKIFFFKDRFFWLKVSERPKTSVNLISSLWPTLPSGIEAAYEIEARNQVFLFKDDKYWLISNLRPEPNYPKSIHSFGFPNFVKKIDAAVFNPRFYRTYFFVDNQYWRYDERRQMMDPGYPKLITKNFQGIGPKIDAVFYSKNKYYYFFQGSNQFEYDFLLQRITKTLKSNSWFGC

In this assay the target is Macrophage metalloelastase (Homo sapiens, UniProt P39900). The assay can be described thus: Inhibition of human MMP12 catalytic domain. An outline of the steps:
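Human MMP-12 catalytic domain (residues 84-255) in 50 mM Tris pH 7.5, 0.05% Brij-35, 10 mM CaCl₂, 1 mM DTNB. Preincubated with inhibitor in DMSO for 20 min at RT. The chromogenic thiopeptolide substrate (1 mM stock) was then added and the mix incubated 30–80 min at 37 °C. Reaction stopped with 0.2 M EDTA (pH 8.0); color read at 405 nm.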
`Nc1nc2c(-c3[nH]c(Br)c(CCc4cccc(C(F)(F)F)c4)c3Br)nccc2[nH]1`: the negative-log IC50 (pIC50) was < 4.00. With `Nc1nc2c(-c3[nH]c(Br)c(Br)c3CCc3ccccc3)nccc2[nH]1`, the negative logarithm of the IC50 (pIC50) is < 4.00.

Consider `Nc1nc2c(-c3cc(Br)c[nH]3)nccc2[nH]1`, for which the pIC50 is < 4.00. To `Nc1nc2c(-c3cc(CCc4ccccc4)c(Br)[nH]3)nccc2[nH]1` belongs 4.99; to `Nc1nc2c(-c3ccc(Br)[nH]3)nccc2[nH]1`, < 4.00; to `Cc1[nH]c(-c2nccc3[nH]c(N)nc23)c(Br)c1Br`, < 4.00.

The compound `Nc1nc2c(-c3cc(Cl)c(Cl)[nH]3)nccc2[nH]1` gave a pIC50 of 5.30. To `Cc1c(Br)[nH]c(-c2nccc3[nH]c(N)nc23)c1Br` belongs 5.30. On to `Cc1cc(-c2nccc3[nH]c(N)nc23)[nH]c1Br`, for which the pIC50 is < 4.00.

For the compound `Cc1[nH]c(-c2nccc3[nH]c(N)nc23)cc1Br`, the pIC50 is < 4.00. For `Nc1nc2c(-c3cc(Br)c(-c4ccc(-c5ccccc5)cc4)[nH]3)nccc2[nH]1` the value was < 4.00; for `Nc1nc2c(-c3cc(CCCc4ccccc4)c(Br)[nH]3)nccc2[nH]1`, < 4.00; for `Nc1nc2c(-c3cc(-c4ccccc4)c(Br)[nH]3)nccc2[nH]1`, 4.73.

As to `Nc1nc2c(-c3[nH]c(Br)c(CCc4ccc(C(F)(F)F)cc4)c3Br)nccc2[nH]1`, the pIC50 was < 4.00. For `Nc1nc2c(-c3[nH]c(Br)c(CCc4ccccc4)c3Br)nccc2[nH]1` the value was 5.52.

Regarding `Nc1nc2c(-c3[nH]c(Br)c(CCCc4ccccc4)c3Br)nccc2[nH]1`, the pIC50 is < 4.00. To `Nc1nc2c(-c3cc(Cc4ccccc4)c(Br)[nH]3)nccc2[nH]1` belongs < 4.00. As to `Nc1nc2c(-c3cc(Br)c(-c4ccccc4)[nH]3)nccc2[nH]1`, the pIC50 was < 4.00.

The compound `Nc1nc2c(-c3cc(Br)c(Cl)[nH]3)nccc2[nH]1` had a pIC50 of 5.69. To `Nc1nc2c(-c3[nH]c(Br)c(CCc4ccccc4C(F)(F)F)c3Br)nccc2[nH]1` belongs < 4.00; to `Nc1nc2c(-c3cc(Br)c(-c4cccc(-c5ccccc5)c4)[nH]3)nccc2[nH]1`, < 4.00; to `Nc1nc2c(-c3[nH]c(Br)c(Br)c3Br)nccc2[nH]1`, 5.91.

As to `Nc1nc2c(-c3[nH]c(Br)c(Cc4ccccc4)c3Br)nccc2[nH]1`, the negative-log IC50 (pIC50) is < 4.00.

Usually pIC50 stands for the IC50 on a negative log10 scale, so that one unit is a factor of ten.
